According to ChEMBL document CHEMBL2029238, “Contribution of phosphates and adenine to the potency of adenophostins at the IP₃ receptor: synthesis of all possible bisphosphates of adenophostin A” (J Med Chem, 2012):

Key:
Type in all cases: functional, cell-based
[1] = biological target: Inositol 1,4,5-trisphosphate-gated calcium channel ITPR1 (Rattus norvegicus, UniProt P29994); experiment: Agonist activity at rat IP3R1 expressed in chicken DT40 cells assessed as induction of Ca2+ release
Procedure, shortened: (§1)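 DT40 cells stably expressing only rat IP3R1 loaded with Mag-fluo-4AM (20 μM, 1 h, 20 °C). Permeabilized with saponin (10 μg/mL, 4 min, 37 °C), then washed in Mg2+-free cytosol-like medium (~200 nM free Ca2+, pH 7.0). ER Ca2+ loaded with 1.5 mM Mg-ATP for 150 s before ligand addition.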

[2] = biological target: Inositol 1,4,5-trisphosphate-gated calcium channel ITPR1 (Rattus norvegicus) (UniProt P29994); experiment: Agonist activity at rat IP3R1 expressed in chicken DT40 cells assessed as Ca2+ release relative to control
Procedure, shortened: as §1, with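 “addition. Release measured by luminal fluorescence (ex 485/em 520 nm) as a fraction of the 1 μM ionomycin-releasable content.” for “addition.”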

[3] = biological target: Inositol 1,4,5-trisphosphate-gated calcium channel ITPR1 (Rattus norvegicus) (UniProt P29994); experiment: Agonist activity at rat IP3R1 expressed in chicken DT40 cells assessed as Ca2+ release at 50 uM relative to control

Chain of Inositol 1,4,5-trisphosphate-gated calcium channel ITPR1 (Rattus norvegicus) (P29994 whole entry, looked up): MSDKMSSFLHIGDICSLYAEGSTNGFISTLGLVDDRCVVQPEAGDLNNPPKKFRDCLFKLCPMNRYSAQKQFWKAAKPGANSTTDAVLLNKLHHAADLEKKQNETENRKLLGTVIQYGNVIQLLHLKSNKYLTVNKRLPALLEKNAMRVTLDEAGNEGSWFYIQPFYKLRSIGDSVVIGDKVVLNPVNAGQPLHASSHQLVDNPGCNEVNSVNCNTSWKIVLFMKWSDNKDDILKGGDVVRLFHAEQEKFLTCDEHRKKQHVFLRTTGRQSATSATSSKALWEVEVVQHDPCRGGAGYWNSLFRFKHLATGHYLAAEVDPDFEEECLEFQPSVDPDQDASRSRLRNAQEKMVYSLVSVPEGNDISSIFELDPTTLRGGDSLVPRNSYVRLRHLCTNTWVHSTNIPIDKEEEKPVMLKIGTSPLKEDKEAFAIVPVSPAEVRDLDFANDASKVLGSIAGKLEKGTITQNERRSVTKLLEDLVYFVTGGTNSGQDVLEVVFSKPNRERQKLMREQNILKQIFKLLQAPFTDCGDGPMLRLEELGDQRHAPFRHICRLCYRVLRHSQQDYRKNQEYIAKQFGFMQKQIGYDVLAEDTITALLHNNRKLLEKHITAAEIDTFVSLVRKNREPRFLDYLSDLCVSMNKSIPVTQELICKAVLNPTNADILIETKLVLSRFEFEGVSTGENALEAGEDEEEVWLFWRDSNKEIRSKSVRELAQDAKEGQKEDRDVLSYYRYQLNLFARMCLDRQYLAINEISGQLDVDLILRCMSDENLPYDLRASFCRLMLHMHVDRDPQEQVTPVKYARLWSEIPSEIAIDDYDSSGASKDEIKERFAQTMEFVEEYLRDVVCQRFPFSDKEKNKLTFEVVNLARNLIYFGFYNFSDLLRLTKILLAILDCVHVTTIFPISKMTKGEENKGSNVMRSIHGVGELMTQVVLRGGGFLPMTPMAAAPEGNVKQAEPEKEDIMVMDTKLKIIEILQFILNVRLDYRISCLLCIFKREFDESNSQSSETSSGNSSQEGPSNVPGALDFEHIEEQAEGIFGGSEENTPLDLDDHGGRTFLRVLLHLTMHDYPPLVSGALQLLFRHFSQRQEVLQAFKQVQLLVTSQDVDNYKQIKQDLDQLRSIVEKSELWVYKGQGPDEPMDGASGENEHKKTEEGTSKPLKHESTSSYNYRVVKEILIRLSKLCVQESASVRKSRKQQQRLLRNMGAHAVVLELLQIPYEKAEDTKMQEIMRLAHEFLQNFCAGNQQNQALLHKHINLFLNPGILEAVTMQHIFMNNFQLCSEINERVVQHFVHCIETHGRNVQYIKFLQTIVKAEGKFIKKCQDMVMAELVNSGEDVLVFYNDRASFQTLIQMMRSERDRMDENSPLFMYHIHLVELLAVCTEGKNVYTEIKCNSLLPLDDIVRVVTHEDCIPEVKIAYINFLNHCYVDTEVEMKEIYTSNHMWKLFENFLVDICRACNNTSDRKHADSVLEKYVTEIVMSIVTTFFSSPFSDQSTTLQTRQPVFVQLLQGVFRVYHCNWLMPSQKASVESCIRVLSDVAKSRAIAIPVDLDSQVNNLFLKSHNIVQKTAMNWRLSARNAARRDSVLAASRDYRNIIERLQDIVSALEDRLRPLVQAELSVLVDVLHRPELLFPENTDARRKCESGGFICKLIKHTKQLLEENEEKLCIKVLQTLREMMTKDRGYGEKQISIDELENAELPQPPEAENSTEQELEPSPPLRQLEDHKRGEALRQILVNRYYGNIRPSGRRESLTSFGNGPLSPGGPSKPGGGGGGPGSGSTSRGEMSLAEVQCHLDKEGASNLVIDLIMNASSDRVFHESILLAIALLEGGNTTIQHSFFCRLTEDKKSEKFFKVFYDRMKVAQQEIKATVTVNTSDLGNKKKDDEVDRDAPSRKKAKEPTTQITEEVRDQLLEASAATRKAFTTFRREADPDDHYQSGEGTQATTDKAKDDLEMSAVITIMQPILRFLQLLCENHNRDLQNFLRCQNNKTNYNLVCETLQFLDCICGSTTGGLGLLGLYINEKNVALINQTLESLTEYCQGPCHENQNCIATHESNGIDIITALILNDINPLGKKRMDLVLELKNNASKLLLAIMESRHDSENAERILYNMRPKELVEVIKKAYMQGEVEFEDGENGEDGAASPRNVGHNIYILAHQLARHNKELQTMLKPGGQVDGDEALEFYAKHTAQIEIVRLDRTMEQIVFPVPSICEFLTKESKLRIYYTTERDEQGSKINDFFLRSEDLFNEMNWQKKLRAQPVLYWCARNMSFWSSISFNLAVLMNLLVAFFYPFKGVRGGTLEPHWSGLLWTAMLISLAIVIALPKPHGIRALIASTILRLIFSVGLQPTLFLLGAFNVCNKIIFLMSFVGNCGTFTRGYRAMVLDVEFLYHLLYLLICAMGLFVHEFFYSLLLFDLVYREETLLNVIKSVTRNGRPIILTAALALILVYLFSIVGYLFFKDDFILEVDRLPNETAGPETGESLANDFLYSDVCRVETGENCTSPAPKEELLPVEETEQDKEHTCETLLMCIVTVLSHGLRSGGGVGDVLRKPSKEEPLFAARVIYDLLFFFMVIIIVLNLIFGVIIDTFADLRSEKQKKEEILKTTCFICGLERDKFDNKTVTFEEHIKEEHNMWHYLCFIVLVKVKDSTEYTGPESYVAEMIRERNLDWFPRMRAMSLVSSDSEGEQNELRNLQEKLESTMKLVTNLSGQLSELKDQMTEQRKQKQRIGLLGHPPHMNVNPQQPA

Structure (SMILES)	EC50 [1] [µM]	Activity [2] [%]	Activity [3] [%]
O=P(O)(O)O[C@H]1[C@H](OP(=O)(O)O)[C@@H](O)C(O)O[C@@H]1CO (stereo not given in full)	25.2	72	
Nc1ncnc2c1ncn2[C@@H]1O[C@H](CO)[C@@H](O[C@H]2O[C@H](CO)[C@@H](O)[C@H](OP(=O)(O)O)[C@H]2O)[C@H]1OP(=O)(O)O			8
Nc1ncnc2c1ncn2[C@@H]1O[C@H](CO)[C@@H](O[C@H]2O[C@H](CO)[C@@H](OP(=O)(O)O)[C@H](O)[C@H]2O)[C@H]1OP(=O)(O)O	53		53
Nc1ncnc2c1ncn2[C@@H]1O[C@H](CO)[C@@H](O[C@H]2O[C@H](CO)[C@@H](OP(=O)(O)O)[C@H](OP(=O)(O)O)[C@H]2O)[C@H]1O	0.107	67	
Nc1ncnc2c1ncn2[C@@H]1O[C@H](CO)[C@@H](O[C@H]2O[C@H](CO)[C@@H](OP(=O)(O)O)[C@H](OP(=O)(O)O)[C@H]2O)[C@H]1OP(=O)(O)O [ADENOPHOSTIN A]	0.0028		
O=P(O)(O)O[C@@H]1[C@@H](O)[C@H](O)[C@H](O)[C@H](O)[C@H]1OP(=O)(O)O	8.63	73	
